For test [1], the system named is Mycobacterium tuberculosis. The test is described as follows: Antimycobacterial activity against Mycobacterium tuberculosis H37Rv ATCC 27294 after 21 days by agar proportion method. The format is functional. To be noted: 504 h. The method in brief:
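Agar proportion method on Middlebrook 7H10 with glycerol and OADC, compounds added from DMSO solutions at […]. H37Rv was grown in 7H9 broth at 37 °C for 4–7 days and adjusted to McFarland no. 1. The 10^-2 and 10^-4 dilutions were the inocula. MIC was read after 21 days at 37 °C under 5–7% CO₂.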

Test [2] can be described thus: Antagonist activity at calcium channel in guinea pig ileum assessed as inhibition of KCl-induced contraction of ileal longitudinal smooth muscle pretreated 15 mins before KCl challenge. The format is functional, tissue-based. The note with it: Cavia porcellus.

pIC50: −log10 of the molar value. ≈ marks a conversion by molar mass, not a printed value. Where only a bound is given, the exact number is not on record here.

`CCN(CC)C(=O)C1=C(C)NC(C)=C(C(=O)OCc2ccccc2)C1c1ncc([N+](=O)[O-])n1C` (stereo not drawn): the MIC in test [1] is 1 µM (≈ 0.468 µg/mL). The pIC50 in test [2] was 5.38.

The compound `CCN(CC)C(=O)C1=C(C)NC(C)=C(C(=O)OC)C1c1ncc([N+](=O)[O-])n1C` (stereo not drawn) registered an MIC in test [1] greater than 500 µM. Moreover, in test [2], the pIC50 was 4.49.

Turning to `NNC(=O)c1ccncc1` [ISONIAZID], the MIC in test [1] is 1 µM (≈ 0.137 µg/mL).

For `CCN(CC)C(=O)C1=C(C)NC(C)=C(C(=O)OCCCCCc2ccccc2)C1c1ncc([N+](=O)[O-])n1C` (stereo not drawn), it took 2 µM (≈ 1.05 µg/mL) to inhibit growth in test [1] (MIC). Besides, the pIC50 in test [2] was 4.62.

For `COC(=O)C1=C(C)NC(C)=C(C(=O)OC)C1c1ccccc1[N+](=O)[O-]` [NIFEDIPINE], the pIC50 in test [2] was 8.97.

On to `CCCCOC(=O)C1=C(C)NC(C)=C(C(=O)N(CC)CC)C1c1ncc([N+](=O)[O-])n1C` (stereo not drawn), for which the lowest concentration to inhibit growth in test [1] (MIC) was 1 µM (≈ 0.434 µg/mL). Also, in test [2], the pIC50 was 5.07.

Take `CO[C@H]1/C=C/O[C@@]2(C)Oc3c(C)c(O)c4c(O)c(c(/C=N/N5CCN(C)CC5)c(O)c4c3C2=O)NC(=O)/C(C)=C\C=C\[C@H](C)[C@H](O)[C@@H](C)[C@@H](O)[C@@H](C)[C@H](OC(C)=O)[C@@H]1C` [RIFAMPIN]: in test [1], it took 1 µM (≈ 0.823 µg/mL) to inhibit growth (MIC).

`CCCOC(=O)C1=C(C)NC(C)=C(C(=O)N(CC)CC)C1c1ncc([N+](=O)[O-])n1C` (stereo not drawn) yielded an MIC in test [1] of 2 µM (≈ 0.839 µg/mL). The pIC50 in test [2] is 4.92.

As to `CCN(CC)C(=O)C1=C(C)NC(C)=C(C(=O)OCCCc2ccccc2)C1c1ncc([N+](=O)[O-])n1C` (stereo not drawn), the MIC in test [1] was 1 µM (≈ 0.496 µg/mL). For the same compound, the pIC50 in test [2] is 5.57.

`CCN(CC)C(=O)C1=C(C)NC(C)=C(C(=O)OCCCCc2ccccc2)C1c1ncc([N+](=O)[O-])n1C` (stereo not drawn) returned an MIC in test [1] of 2 µM (≈ 1.02 µg/mL). In test [2], the negative logarithm of the IC50 (pIC50) was 5.46.

`CCN(CC)C(=O)C1=C(C)NC(C)=C(C(=O)OCCc2ccccc2)C1c1ncc([N+](=O)[O-])n1C` (stereo not drawn) came in with an MIC in test [1] of 1 µM (≈ 0.482 µg/mL). Further, in test [2], the pIC50 was 5.62.

In test [1], `CCN(CC)C(=O)C1=C(C)NC(C)=C(C(=O)OC(C)C)C1c1ncc([N+](=O)[O-])n1C` (stereo not drawn) registered an MIC greater than 500 µM. The negative logarithm of the IC50 (pIC50) in test [2] is 4.73.

The compound `CCOC(=O)C1=C(C)NC(C)=C(C(=O)N(CC)CC)C1c1ncc([N+](=O)[O-])n1C` (stereo not drawn) returned an MIC in test [1] of 250 µM (≈ 101 µg/mL). Moreover, the pIC50 in test [2] is 4.53.

The values are drawn from ChEMBL document CHEMBL1152702, “Synthesis and biological evaluation of some new 1,4-dihydropyridines containing different ester substitute and diethyl carbamoyl group as anti-tubercular agents” (Bioorg Med Chem, 2009).
